Entries after “also recorded” stand apart in the source; their conditions may differ.
Tests used:
γH2AX = γH2AX in hair follicles; assay type: in vivo, human; settings: 4 patients, daily trial, 4-6 h post-infusion vs pre-infusion; p=0.027, 1-sided
Top1 [1] = target: T1, Top1 (Homo sapiens, UniProt P11387); assay: Top1 levels in PBMCs; assay type: in vivo
T1 sequence (P11387 1-765): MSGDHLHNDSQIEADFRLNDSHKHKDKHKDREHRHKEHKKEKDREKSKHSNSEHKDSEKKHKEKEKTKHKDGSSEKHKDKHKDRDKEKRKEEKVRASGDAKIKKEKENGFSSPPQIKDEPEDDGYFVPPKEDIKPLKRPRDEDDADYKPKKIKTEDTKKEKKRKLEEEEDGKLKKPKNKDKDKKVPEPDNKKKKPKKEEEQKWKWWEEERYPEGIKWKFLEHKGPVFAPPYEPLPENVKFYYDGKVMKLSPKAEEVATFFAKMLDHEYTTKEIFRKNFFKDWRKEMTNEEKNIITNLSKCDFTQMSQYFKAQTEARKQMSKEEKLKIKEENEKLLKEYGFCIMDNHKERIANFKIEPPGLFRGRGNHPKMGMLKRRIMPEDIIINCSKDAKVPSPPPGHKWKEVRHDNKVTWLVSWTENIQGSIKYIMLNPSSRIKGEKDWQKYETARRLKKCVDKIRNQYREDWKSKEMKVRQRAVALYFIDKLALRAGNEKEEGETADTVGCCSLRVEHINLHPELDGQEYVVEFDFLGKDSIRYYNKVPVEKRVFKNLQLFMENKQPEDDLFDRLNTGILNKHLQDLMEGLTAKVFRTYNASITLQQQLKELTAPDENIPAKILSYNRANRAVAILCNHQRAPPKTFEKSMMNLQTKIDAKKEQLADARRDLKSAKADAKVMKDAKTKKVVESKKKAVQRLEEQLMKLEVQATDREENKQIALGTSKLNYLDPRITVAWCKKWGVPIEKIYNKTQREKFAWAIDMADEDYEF
In short: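 PBMCs collected in the daily trial before dosing and 4 h after infusion start on cycle 1 days 1 and 3. Top1 measured by validated immunofluorescence assay, expressed as pg/10^7 cells. Reportable only if pre-dose Top1 exceeded twice the LLQ; samples also had to pass assay QC. Result given as percent change from baseline per patient.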

[2] = Plasma and urine pharmacokinetics; assay type: in vivo, human; settings: for AUC(0-t) / Cmax / AUC(0-inf) / half-life: human, plasma, intravenous
[3] = tested on: patients with advanced solid tumors; assay: Phase I trial, weekly schedule; assay type: in vivo
[4] = tested on: patients with advanced solid tumors; assay: Phase I trial, daily schedule; assay type: in vivo
Top1 [5] = target: T1, Top1; assay: Top1 levels in paired tumor biopsies; assay type: in vivo; settings: of the 8 patients on the daily schedule
In short: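 Daily schedule: tumor biopsies taken at baseline and 2–4 h after infusion start on cycle 1 day 3. Top1 quantified by validated immunofluorescence assay (pg/μg protein). Pre-dose value had to exceed twice the LLQ to allow detection of a 50% reduction. Reported as percent change from baseline for each patient.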

[6] = cited from earlier work
[7] = weekly trial, Total (N=21), all dose levels, SD of geometric mean in parenthesis
[8] = weekly trial, W1, 60 mg/m^2 over 3 h, N=6, SD of geometric mean in parenthesis
[9] = weekly trial, W2, 90 mg/m^2 over 3 h, N=8, SD of geometric mean in parenthesis
[10] = weekly trial, W3, 135 mg/m^2 over 3 h, N=7, SD of geometric mean in parenthesis

COc1cc2c3c(n(CCCN4CCOCC4)c(=O)c2cc1OC)-c1cc2c(cc1C3=O)OCO2 [indotecan]
γH2AX formation in hair bulbs (γH2AX): induced significant DNA damage | Effects of treatment on PBMC Top1 levels (Top1 [1]; DL-D2 through DL-D6, 4 h after start of infusion, cycle 1 days 1 and 3): inconclusive | Decrease in PBMC Top1 level (Top1 [1]; patients #0003 and #0015, post-dose vs baseline): > 70% | Renal excretion 0–24 h ([2]; daily trial, D1, 2.5 mg/m^2 over 1 h, N=1): 0.49% dose | Renal excretion 0–24 h ([2]; daily trial, D2, 5 mg/m^2 over 1 h, N=3, SD of geometric mean in parenthesis): 0.48% (0.21%) % dose | Renal excretion 0–24 h ([2]; daily trial, D3, 10 mg/m^2 over 1 h, N=1): 0.36% dose | Renal excretion 0–24 h ([2]; daily trial, D4, 20 mg/m^2 over 1 h, N=1): 0.26% dose | Renal excretion 0–24 h ([2]; daily trial, D5a, 60 mg/m^2 over 1 h, N=6, SD of geometric mean in parenthesis): 0.18% (0.17%) % dose | Renal excretion 0–24 h ([2]; daily trial, D6, 80 mg/m^2 over 1 h, N=3, SD of geometric mean in parenthesis): 0.26% (0.03%) % dose | Renal excretion 0–24 h ([2]; daily trial, Total (N=20), all dose levels, SD of geometric mean in parenthesis): 0.24% (0.17%) % dose | Clearance as share of human hepatic blood flow ([2]; hepatic blood flow from ref 15): approximately 2% | AUC(0-t) ([2]; 2.5 mg/m2, AUC0–24, daily trial, D1, 2.5 mg/m^2 over 1 h, N=1): 547 ng·h/mL | Cmax ([2]; 2.5 mg/m2, Cmax, daily trial, D1, 2.5 mg/m^2 over 1 h, N=1): 94.3 ng/mL | AUC(0-t) ([2]; 5 mg/m2, AUC0–24, daily trial, D2, 5 mg/m^2 over 1 h, N=3, SD of geometric mean in parenthesis): 1450 ng·h/mL | Cmax ([2]; 5 mg/m2, Cmax, daily trial, D2, 5 mg/m^2 over 1 h, N=3, SD of geometric mean in parenthesis): 191 ng/mL | AUC(0-inf) ([2]; 60 mg/m2): 56400 ng·h/mL | AUC(0-t) ([2]; 60 mg/m2, AUC0–24, daily trial, D5a, 60 mg/m^2 over 1 h, N=6, SD of geometric mean in parenthesis): 12800 ng·h/mL | AUC(0-t) ([2]; 60 mg/m2, AUC0–24, weekly trial, W1, 60 mg/m^2 over 3 h, N=6, SD of geometric mean in parenthesis): 13700 ng·h/mL | Cmax ([2]; 60 mg/m2, Cmax, daily trial, D5a, 60 mg/m^2 over 1 h, N=6, SD of geometric mean in parenthesis): 1610 ng/mL | Cmax ([2]; 60 mg/m2, Cmax, weekly trial, W1, 60 mg/m^2 over 3 h, N=6, SD of geometric mean in parenthesis): 1270 ng/mL | half-life ([2]; 60 mg/m2, t1/2, weekly trial, W1, 60 mg/m^2 over 3 h, N=6, SD of geometric mean in parenthesis): 89 h | AUC(0-t) ([2]; 80 mg/m2, AUC0–24, daily trial, D6, 80 mg/m^2 over 1 h, N=3, SD of geometric mean in parenthesis): 14700 ng·h/mL | Cmax ([2]; 80 mg/m2, Cmax, daily trial, D6, 80 mg/m^2 over 1 h, N=3, SD of geometric mean in parenthesis): 1650 ng/mL | AUC(0-inf) ([2]; 90 mg/m2): 88600 ng·h/mL | AUC(0-t) ([2]; 90 mg/m2, AUC0–24, weekly trial, W2, 90 mg/m^2 over 3 h, N=8, SD of geometric mean in parenthesis): 18700 ng·h/mL | Cmax ([2]; 90 mg/m2, Cmax, weekly trial, W2, 90 mg/m^2 over 3 h, N=8, SD of geometric mean in parenthesis): 1690 ng/mL | half-life ([2]; 90 mg/m2, t1/2, weekly trial, W2, 90 mg/m^2 over 3 h, N=8, SD of geometric mean in parenthesis): 74 h | AUC(0-inf) ([2]; 135 mg/m2): 70800 ng·h/mL | AUC(0-t) ([2]; 135 mg/m2, AUC0–24, weekly trial, W3, 135 mg/m^2 over 3 h, N=7, SD of geometric mean in parenthesis): 21500 ng·h/mL | Cmax ([2]; 135 mg/m2, Cmax, weekly trial, W3, 135 mg/m^2 over 3 h, N=7, SD of geometric mean in parenthesis): 1930 ng/mL | half-life ([2]; 135 mg/m2, t1/2, weekly trial, W3, 135 mg/m^2 over 3 h, N=7, SD of geometric mean in parenthesis): 50 h | Inter-patient variability, coefficient of variation in drug clearance ([2]; in vivo): 58% | Clearance ([2]; patients): 1 L/h/m^2 | CL [2, 7]: 1.27 (0.74) L/h/m^2 | Renal excretion 0–24 h [2, 7]: 0.19% (0.13%) % dose | Vss [2, 7]: 109 (69) L/m^2 | CL [2, 8]: 1.06 (0.34) L/h/m^2 | Renal excretion 0–24 h [2, 8]: 0.21% (0.08%) % dose | Vss [2, 8]: 116 (121) L/m^2 | CL [2, 9]: 1.02 (0.73) L/h/m^2 | Renal excretion 0–24 h [2, 9]: 0.15% (0.13%) % dose | Vss [2, 9]: 99.3 (32.6) L/m^2 | CL [2, 10]: 1.91 (0.73) L/h/m^2 | Renal excretion 0–24 h [2, 10]: 0.22% (0.16%) % dose | Vss [2, 10]: 114 (39) L/m^2 | Maximum tolerated dose (MTD) ([3]; days 1, 8, 15 in 28-day cycles, iv over 3 h): 90 mg/m^2 | Principal toxicity ([3]; in vivo): myelosuppression | Objective response (RECIST) ([3]; weekly schedule, 21 patients): No objective responses were observed on either schedule; also recorded: no patient on either schedule had an objective response | Maximum tolerated dose (MTD) ([4]; daily for 5 days in 28-day cycles, iv over 1 h): 60 mg/m^2/day | Objective response (RECIST) ([4]; daily schedule, 21 patients): No objective responses were observed on either schedule; also recorded: no patient on either schedule had an objective response | Principal toxicity ([4]; in vivo): myelosuppression | Number of patients with significant Top1 decreases in post-treatment biopsies (Top1 [5]): 3 | Drug in the unbound state (protein binding) [6]: approximately 2%

— PMC5199138 (Cancer chemotherapy and pharmacology, 2016)
